# Source: PubChem (several laboratories)
# GSH bead fluor: compound fluoresces at 488/530 nm on GSH beads; GSH beads flow cytometry, compound fluorescence 488/530 nm; active compounds read high; fluorescence (KMESF) at 10 µM; hit rate 0.25% among 190,000; in the data active means fluorescence above about 89;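 further: glutathione beads carrying GST-tagged Bcl family fusion proteins plus one bare bead set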
# PKD1 inh: blocks activity of human protein kinase D1; PKD1 kinase fluorescence polarization assay; Q15139; hit rate 0.056% among 200,000; inhibition, % (test concentration not listed); AID 797
# Lmaj promast: reduces viability of Leishmania major promastigotes | resazurin fluorescence viability | inhibition, % at 10 µM | hit rate 9% among 200,000;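 further: promastigotes grown with compound for 44 hours at 28 °C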
# ABCG2 inh: blocks JC-1 efflux by human ABCG2 transporter; Q9UNQ0; IgMXP3 cells, flow cytometry; inhibition, % at 6.6 µM; hit rate 0.1% among 190,000;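 active means inhibition above 80%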
#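 Test system: ABCG2 IgMXP3 and barcoded ABCB1 CCRF-Adr cell mix; Schedule: cells with compound and JC-1, 10 min at 25 °C, rotating, no wash; Technique: flow cytometry of retained JC-1 fluorescence; Measure: % inhibition of efflux relative to nicardipine and DMSO; Controls: nicardipine high and DMSO low controls.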
# Avidin bead fluor: compound fluoresces at 488/530 nm on avidin beads | hit rate 0.38% among 220,000 | fluorescence (KMESF) at 10 µM | compound fluorescence 488/530 nm, flow cytometry; active compounds read high; in the data active means fluorescence above about 47
# ABCB1 block: blocks JC-1 efflux by human ABCB1 transporter; P08183; CCRF-Adr cells, flow cytometry; inhibition, % at 6.6 µM; hit rate 0.067% among 190,000; AID 1326; in the data active means inhibition above about 40%;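 further: higher value means more JC-1 retained so stronger ABCB1 efflux block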
# A number is an active result; i = inactive; nt = no result shown. This excerpt belongs to a sample that is enriched for hits. Unless noted, no stated cut-off is given here; in the data, active means inhibition above about 50%; inactive means the rest.
SMILES,GSH bead fluor,PKD1 inh,Lmaj promast,ABCG2 inh,Avidin bead fluor,ABCB1 block
CN(CC(=O)Nc1ccc(Cl)cc1)CC(=O)Nc1ccc(C(N)=O)cc1,i,i,i,i,i,i
O=C1c2ccccc2-c2nc3ncnn3c(-c3ccccc3)c21,nt,i,i,nt,nt,nt
CN(CCC#N)S(=O)(=O)c1ccc2[nH]cc(C(=O)NCCc3ccccc3)c(=O)c2c1,i,i,i,i,i,i
O=C(c1ccccc1)c1c[nH]c(C(=O)NCc2cccnc2)c1,i,i,i,i,i,i
COc1ccc(CNC(=O)COC(=O)c2ccccc2C(=O)c2ccccc2)cc1,i,i,i,i,i,i
COc1ccc(Cc2[nH]n3c(=O)cc(C)nc3c2-c2ccccc2)cc1,i,i,i,i,i,i
CC(=O)NC(=S)Nc1ccccc1C(=O)NC1CCCCC1,i,i,i,i,i,i
Cc1ccc(-c2c(C(=O)NCc3ccccc3)oc(=O)c3ccccc23)cc1,i,i,i,i,i,i
Cc1cc(C)c(C#N)c(SCC(=O)c2ccc(Cl)cc2Cl)n1,i,i,100.0,i,i,i
CCOC(=O)c1c(C)nc2sc(C(=O)Nc3ccc(C(C)=O)cc3)c(N)c2c1-c1ccc(OC)cc1,i,i,95,i,i,i
COc1ccc(C[C@H]2CN3C(=NC[C@@H]3C(C)C)N2C[C@H](C)NC(=O)c2ccc(C)c(Br)c2)cc1,i,i,68,i,i,i
Cc1ccc(C(=O)NCCNc2ccc([N+](=O)[O-])cc2C(F)(F)F)cc1,i,i,81,i,i,i
COc1cc(CNCCc2ccc(F)cc2)ccc1OCc1ccc(Cl)nc1,i,i,100,i,i,i
O=C(COC(=O)[C@H](Cc1c[nH]c2ccccc12)NC(=O)c1ccc(Cl)cc1)Nc1ccc2c(c1)OCO2,i,i,100.0,i,i,i
COCCNC(=O)C(c1ccc(C)o1)N(C(=O)C(=O)NC1CCCCC1)c1ccc(F)cc1 (centres undefined),i,i,i,i,i,i
Cc1ccc(NC(=O)CN(C)C(=O)c2ccc(Cl)c([N+](=O)[O-])c2)cc1,i,i,i,i,i,i
CCN1CCN(CC(O)COc2ccc3c(c2)CCC3)CC1 (centres undefined),i,i,84,i,i,i
CCOP(=O)(OCC)C(Nc1ccccc1)c1cccnc1 (centres undefined),nt,nt,nt,nt,i,nt
CCCCC(=O)Nc1cccc(NC(=O)c2ccc(Br)cc2)c1,i,i,i,i,49,i
CCOC(=O)c1cc(-c2ccccc2)n(CCC(=O)N2CCN(c3ccccn3)CC2)c1C,i,i,i,i,i,i
CCOC(=O)c1c(NC(=O)CN(C)C2CCN(C)CC2)sc(C(=O)Nc2ccccc2)c1C,i,i,101,i,i,i
CCOC(=O)c1c(C)[nH]c(C(=O)N/N=C\c2ccccc2O)c1C,i,i,100,i,i,i
COc1cc2nc(SCC(=O)NC3CC3)n(CCC3=CCCCC3)c(=O)c2cc1OC,nt,i,i,nt,nt,nt
Cc1nn(Cc2c(Cl)cccc2Cl)c(C)c1NC(=O)c1cn(-c2ccccc2)nc1-c1ccccc1,i,i,83.5,i,i,i
Cc1ccc2oc(Nc3nc(-c4ccccc4)cc(=O)[nH]3)nc2c1,i,i,98,i,i,i
SMILES,GSH bead fluor,PKD1 inh,Lmaj promast,ABCG2 inh,Avidin bead fluor,ABCB1 block
O=C(Cn1cnc2cc([N+](=O)[O-])ccc2c1=O)NCCc1ccc(Cl)cc1,i,i,64.4,i,i,i
COc1ccc(C(=O)Nc2ccc(NC(=O)c3cccs3)cc2)cc1Cl,i,i,i,i,i,i
COCC(C)NC(=S)Nc1ccccc1[N+](=O)[O-] (centres undefined),i,i,i,i,i,i
O=C(/C=C/c1cccc(Cl)c1)Nc1ccncc1,i,i,61,i,i,i
COc1ccccc1NC(=S)NCC1CCCO1 (centres undefined),i,i,i,i,i,i
O=C(Cc1cccs1)Nc1nc2ccccc2s1,i,i,i,i,i,i
Cc1ccc2c(c1)NC(c1cccs1)C1=C(CC(C)(C)CC1=O)N2 (centres undefined),i,i,i,i,i,i
COc1ccc(OC)c(NC(=O)c2ccc(CSc3nnc(C)s3)cc2)c1,i,i,i,i,i,i
COc1cccc2cc(S(=O)(=O)c3ccccc3)c(=Nc3ccc4c(c3)OCCO4)oc12,i,i,92,i,i,i
COc1cccc(-n2c(SCC(=O)Nc3sc4c(c3C(N)=O)CCC4)nc3ccccc3c2=O)c1,i,i,51.7,i,i,i
COC(=O)N/N=C/c1cc(Br)ccc1O,i,i,i,i,i,i
CCOCCCn1c(=N)c(C(N)=S)cc2c(=O)n3cccc(C)c3nc21,i,i,i,i,i,i
O=C(Nc1cccc(Cl)c1)c1cccc(Oc2ccc([N+](=O)[O-])cc2Cl)c1,i,i,98,i,i,i
